Results published in ChEMBL document CHEMBL1133665, “Secondary amides of (R)-3,3,3-trifluoro-2-hydroxy-2-methylpropionic acid as inhibitors of pyruvate dehydrogenase kinase” (J Med Chem, 2000).
Each block holds one molecule with its values, some of them ahead of it. Activity calls are given as the source filed them. The rule behind the calls is not given here.

How the values were obtained:
[1] = species: Homo sapiens; assay: Effective concentration required to increase the oxidation of lactate in cellular assay using Human Skin Fibroblasts; format: functional
Outline: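 Human fibroblasts harvested with trypsin 2-4 days post-confluence and assayed in suspension ((3.5-5) × 10^5 cells per tube) with test compound or solvent control. Equilibrated at 37 °C, then started with DMEM-S containing 25 µM lactate and 0.2 µCi/mL d,l-[1-14C]lactate. Gassed with 95% O2/5% CO2 and shaken 25 min at 37 °C. Stopped with TCA; released 14CO2 trapped and counted by scintillation. EC50 ± standard error.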

[2] = target: Pyruvate dehydrogenase kinase (Rattus norvegicus, UniProt Q63065+A6IPZ9+Q64536+O54937); assay: Inhibitory activity tested against Pyruvate Dehydrogenase Kinase (PDHK) receptor from rats.; format: protein assay
Outline: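 Commercial PDH complex used as the kinase-containing preparation. PDHK inhibition read spectrophotometrically as NADH production at 340 nm, measured with and without ATP. IC50 ± standard error, from purified substances.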

[3] = tested on: Rattus norvegicus; assay: In vivo %control of lactate in normal Sprague-Dawley rats after 2 hr at a dose of 10 umol/Kg; format: functional
Outline: (§1)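 Male Sprague-Dawley rats, about 200 g, randomly assigned to groups (n = 6/group) and fasted 24 h. Single oral dose of compound in 0.5% carboxymethylcellulose/0.2% Tween-80 (1 mL/100 g), or vehicle alone. Blood taken 2 h post-dose into heparin/fluoride tubes; lactate measured on a biochemistry analyzer. Expressed as percent of vehicle control; groups compared by two-tailed unpaired t-test.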

[4] = tested on: Rattus norvegicus; assay: In vivo %control of lactate in normal Sprague-Dawley rats after 2 hr at a dose of 100 umol/Kg; format: functional; outline: as §1
[5] = tested on: Rattus norvegicus; assay: In vivo %control of lactate in normal Sprague-Dawley rats after 2 hr at a dose of 30 umol/Kg; format: functional; outline: as §1
[6] = tested on: Rattus norvegicus; assay: In vivo %control of lactate in normal Sprague-Dawley rats after 2 hr at a dose of 100 umol/Kg; Not active; format: functional, organism-based; outline: as §1
[7] = tested on: Rattus norvegicus; assay: In vivo %control of lactate in normal Sprague-Dawley rats after 2 hr at a dose of 30 umol/Kg; not active; format: functional, organism-based; outline: as §1
[8] = tested on: Rattus norvegicus; assay: In vivo %control of lactate in normal Sprague-Dawley rats after 2 hr at a dose of 1 umol/Kg; format: functional
Outline: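 Male Sprague-Dawley rats, about 200 g, randomly assigned to groups (n = 6/group), fasted 24 h, then given compound orally in 0.5% carboxymethylcellulose with 0.2% Tween-80 (1 mL/100 g body weight) or vehicle alone. Blood drawn 2 h post-dose into heparin/fluoride tubes. Lactate measured on a dual-channel biochemistry analyzer and expressed as percent of vehicle control. Unpaired two-tailed t-test.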

[9] = tested on: Rattus norvegicus; assay: In vivo %control of lactate in normal Sprague-Dawley rats after 2 hr at a dose of 3 umol/Kg; format: functional; outline: as §1

SMILES: C[C@@H]1CN(C(=O)[C@@](C)(O)C(F)(F)F)[C@@H](C)CN1Cc1ccccc1
- IC50 [2]: 0.082 µM
- NA [7]: inactive

SMILES: O=C([O-])C(Cl)Cl.[Na+] [SODIUM DICHLOROACETATE]
- IC50 [2]: > 1000 µM
- Control [8]: 70%

SMILES: C[C@@H]1CN(C(=O)[C@@](C)(O)C(F)(F)F)[C@@H](C)CN1C(=O)c1ccc(C#N)cc1
- EC50 [1]: 0.057 µM
- IC50 [2]: 0.016 µM
- Control [8]: 87%
- Control [3]: 74%
- Control [9]: 90%

Now from value to molecule, other results behind:

- IC50 [2]: 0.079 µM
SMILES: C[C@@H]1CN(C(=O)[C@@](C)(O)C(F)(F)F)CCN1C(=O)c1ccc(C#N)cc1
- EC50 [1]: 0.25 µM
- Control [3]: 90%
- Control [4]: 67%
- Control [5]: 60%

- IC50 [2]: 0.07 µM
SMILES: C[C@@H]1CN(C(=O)[C@@](C)(O)C(F)(F)F)CCN1C(=O)c1cccc2ccccc12
- NA [6]: inactive
